Source: PubChem BioAssay
Sampled rows, rich in hits. Any-hit rate of the full collection: about 12%.
WT yeast gro inh: growth inhibition of WT yeast, mitochondrial fusion screen | mitochondrial fusion phenotypic screen, WT strain | inhibition, % at 10 µM | 2.1% of 190,000 active | AID 1362; in the data active means inhibition above about 58%; tested in S. cerevisiae
ROMK mod: human ROMK K+ channel modulation, primary screen | 2% of 130,000 active | B-score at 10 µM | Tet-inducible ROMK, thallium flux fluorescence; actives lie on both sides;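 active means signal ratio slope over the read window, or its plate-corrected B-score, at least 3 SD from the plate mean, either direction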;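 further: B-score of the F/F0 ratio slope over 7 to 12 s after thallium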
Target sequence (P48048 whole entry, looked up): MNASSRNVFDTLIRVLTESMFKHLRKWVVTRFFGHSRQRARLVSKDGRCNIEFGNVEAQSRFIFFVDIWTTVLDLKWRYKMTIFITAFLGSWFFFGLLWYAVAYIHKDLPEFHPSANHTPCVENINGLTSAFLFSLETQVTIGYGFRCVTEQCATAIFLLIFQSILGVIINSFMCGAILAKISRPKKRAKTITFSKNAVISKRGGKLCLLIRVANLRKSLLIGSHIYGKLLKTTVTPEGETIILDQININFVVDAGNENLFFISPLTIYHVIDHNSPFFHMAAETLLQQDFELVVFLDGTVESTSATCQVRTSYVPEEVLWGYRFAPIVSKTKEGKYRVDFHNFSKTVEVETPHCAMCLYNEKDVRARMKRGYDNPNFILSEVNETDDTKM
L major viab: inhibitors of Leishmania major promastigote growth | Leishmania major promastigotes, resazurin fluorescence viability | 9% of 200,000 active | inhibition, % at 10 µM; in the data active means inhibition above about 50%;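 further: promastigotes grown with compound for 44 hours at 28 °C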
Cl transport mod: modulators of human KCC2 chloride dependent transport; Q9H2X9; B-score of Tl+ flux slope (higher = more flux/activation; lower = inhibition) at 10 µM; KCC2 cells, thallium flux FluoZin-2 fluorescence; 2.2% of 190,000 active;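 active means thallium flux slope and its plate-corrected score both differing from the plate sample mean at a set confidence after two filtering rounds, in either direction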;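 further: slope of fluorescence scaled to starting intensity during 10 to 20 s after thallium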
Diaph act CS: activates diaphorase or chemically reduces, flagging diaphorase assay artifacts. AID 1229. activation factor at 20 µM. Diaphorase/resazurin coupled assay, resorufin fluorescence, 16 min; stronger effect = higher value; 1 = vehicle wells, 0 = NADH-free wells. 0.005% of 190,000 active;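 active means diaphorase activity raised at least twofold by the compound at 20 µM; inactive means activation factor below 2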
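Material: purified diaphorase enzyme from Clostridium kluyveri; Also added: 0.114 mM NADH and 0.1 mM resazurin, final amounts; Doses: single compound dose of 20 µM, 1% DMSO final; Times: 16 min enzyme reaction, ambient temperature; Detection: resorufin fluorescence, excitation 544 nm, emission 590 nm; Measure: increased resorufin signal from activators or reducing compounds.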
Diaphorase inh: counter-screen for diaphorase-based assays: diaphorase inhibitors and chemical oxidizers. diaphorase resazurin-to-resorufin fluorescence, NADH, 16 min; bacterial (C. kluyveri) enzyme, not human. inhibition, % at 20 µM. 0.69% of 190,000 active. AID 1217;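 active means primary screen inhibition at 20 µM above a set limit, cut at about 50% in these data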;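 further: plate controls were DMSO with full reaction for no effect and wells lacking NADH for full effect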
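Assay system: diaphorase enzyme from Clostridium kluyveri. Quantity: enzyme working solution with 0.14 U/mL diaphorase. Schedule: reaction incubation of 16 min at room temperature. Technique: resorufin fluorescence, excitation 544 nm, emission 590 nm. Controls: No-NADH positive control and DMSO neutral control.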
ROMK hit retest: retested hit modulating human ROMK potassium channel. shares compounds with ROMK mod. ROMK thallium flux, fluorescence ratio; stronger effect = lower value. normalized thallium flux (F/F0 slope) at 10 µM. 54% of 3,000 active. AID 1917;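 active means Flux at 10 µM at least 3 SD below or above vehicle control mean in one or both replicates; inconclusive means no clear call, values can overlap the other calls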
* = called active by the depositor.

Results for CCOc1ccc(S(=O)(=O)Nc2nc3ccccc3nc2-n2ccc(=NC(=O)c3cccs3)cc2)cc1 ?
WT yeast gro inh: 4; ROMK mod: -2.6*; L major viab: -1; Cl transport mod: 1.9; Diaph act CS: 0.9; Diaphorase inh: 7; ROMK hit retest: 0.059*

What do the screens show for `O=C1CC(=O)C(n2cncn2)C(c2ccc(Cl)cc2)C1` (stereo not given)?
WT yeast gro inh: -11; L major viab: -5; Cl transport mod: 1.3; Diaph act CS: 0.9; Diaphorase inh: 14; ROMK hit retest: 0.081

Results for O=C(/C=C/c1ccc([N+](=O)[O-])cc1)NCCSc1ccccc1 ?
WT yeast gro inh: 27; L major viab: -2; Diaph act CS: 0.9; Diaphorase inh: 5; ROMK hit retest: inconclusive

What do the screens show for `Cn1cnc2cc(NC(=O)c3ccc(Cl)cc3)ccc21`?
WT yeast gro inh: 16; L major viab: 6; Cl transport mod: -0.05; Diaph act CS: 1; Diaphorase inh: 4; ROMK hit retest: 0.082

Results for COc1ccc(CCN(/C=C2\Sc3ccccc3C2=O)C(C)=O)cc1OC ?
Cl transport mod: -0.99

Results for Clc1ccc(OCCn2ccnc2)c2ccccc12 ?
WT yeast gro inh: 13; ROMK mod: -3.2*; L major viab: 96*; Diaph act CS: 1.1; Diaphorase inh: -8; ROMK hit retest: inconclusive

Results for CC(c1ccco1)N(C(=O)c1ccccc1NS(=O)(=O)c1ccc(Cl)c([N+](=O)[O-])c1)c1ccccn1 (stereo not given) ?
WT yeast gro inh: 21; L major viab: 81*; Cl transport mod: 1.1; Diaph act CS: 0.8; Diaphorase inh: 21; ROMK hit retest: 0.062*

Results for COc1ccccc1CNCC(=O)Nc1cc(S(=O)(=O)N2CCCCCC2)ccc1Cl ?
Cl transport mod: -1.4; ROMK hit retest: 0.066*

What do the screens show for `CC(C)CNC(=O)C1CCCN(C(=O)NCc2ccccc2)C1` (stereo not given)?
WT yeast gro inh: -1; ROMK mod: -0.42; L major viab: 0; Cl transport mod: 0.13; Diaph act CS: 1; Diaphorase inh: -4

Results for CCOC(=O)c1ccc(-n2nc(C(F)(F)F)c3c(C)cc(=O)oc32)cc1 ?
ROMK mod: 0.74; L major viab: -3; Cl transport mod: 0.012

Results for CCOc1ccccc1CN1CCN(C2CCSCC2)CC1CCO (stereo not given) ?
WT yeast gro inh: 19; ROMK mod: 0.036; L major viab: 3; Cl transport mod: -0.36; Diaph act CS: 0.9; Diaphorase inh: 6

How did C[C@H](NC(=O)OCc1ccccc1)C(=O)NNC(=O)[C@H](Cc1ccccc1)NC(=O)OC(C)(C)C do in these assays?
Cl transport mod: 0.63

What do the screens show for `COC(=O)CSc1nc(C)cc(C(F)(F)F)c1C#N`?
WT yeast gro inh: 25; L major viab: 2; Cl transport mod: 0.21; Diaph act CS: 1; Diaphorase inh: 5; ROMK hit retest: 0.073

How did CCN(CC)c1ccc(/C=N/NC(=O)c2ccc3nc[nH]c3c2)cc1 do in these assays?
Cl transport mod: 0.034; ROMK hit retest: 0.076

How did O=C(NCc1ccccc1)c1ccc(=O)[nH]n1 do in these assays?
WT yeast gro inh: 11; ROMK mod: 0.55; L major viab: -8; Cl transport mod: 2.2; Diaph act CS: 0.9; Diaphorase inh: 6; ROMK hit retest: 0.077

What do the screens show for `Cc1ccc(S(=O)(=O)/N=C(\c2ccc(Cl)cc2)N2CCOCC2)cc1`?
WT yeast gro inh: 20; L major viab: -5; Cl transport mod: 0.039; Diaph act CS: 1.1; Diaphorase inh: -9

What do the screens show for `COc1ccc(S(=O)(=O)N(C)CC(=O)NCCC2=CCCCC2)cc1`?
WT yeast gro inh: -2; L major viab: -2; Cl transport mod: -1.4; Diaph act CS: 0.9; Diaphorase inh: 14; ROMK hit retest: 0.069*

What do the screens show for `COc1cc(C)c(Cl)c(C)c1S(=O)(=O)NC1CC(C)(C)NC(C)(C)C1`?
WT yeast gro inh: 4; ROMK mod: -2.6*; L major viab: 19; Cl transport mod: -0.072; Diaph act CS: 1; Diaphorase inh: -1; ROMK hit retest: 0.053*

How did COC(=O)N/N=C/c1c[nH]c2ccccc12 do in these assays?
WT yeast gro inh: -11; ROMK mod: -0.75; L major viab: 48; Cl transport mod: -0.0011; Diaph act CS: 0.8; Diaphorase inh: 18

Results for COc1ccc(C2CC(c3cccc(OC)c3OC)n3nnnc3N2)cc1 (stereo not given) ?
WT yeast gro inh: -7; ROMK mod: -0.12; L major viab: -2; Cl transport mod: 0.1; Diaph act CS: 0.9; Diaphorase inh: 6

What do the screens show for `O=C(O)Cc1ccc(N=Cc2c(O)ccc3ccccc23)cc1`?
WT yeast gro inh: 10; L major viab: -8; Cl transport mod: -3.4; Diaph act CS: 0.7; Diaphorase inh: 30; ROMK hit retest: 0.081

Results for Cc1[nH]n(-c2ccccc2)c(=O)c1/C=N/c1nn[nH]n1 ?
WT yeast gro inh: 22; ROMK mod: 0.12; L major viab: -13; Cl transport mod: 0.63; Diaph act CS: 0.8; Diaphorase inh: 16

Results for O=C(NNC1=C(C(=O)C(F)(F)F)CCC1)c1cccc(Cl)c1 ?
WT yeast gro inh: 7; ROMK mod: 5.8*; L major viab: 21; Diaph act CS: 0.9; Diaphorase inh: 7; ROMK hit retest: 0.089

What do the screens show for `COc1ccc(C(=O)NC(NC(=S)Nc2ccc(S(N)(=O)=O)cc2)C(Cl)(Cl)Cl)cc1` (stereo not given)?
WT yeast gro inh: 18; ROMK mod: 0.28; L major viab: -13; Diaph act CS: 0.8; Diaphorase inh: 24

Results for COc1ccc(OC)c(C2=NOC(C(=O)NCc3ccco3)C2)c1 (stereo not given) ?
WT yeast gro inh: 0; ROMK mod: 3.5*; L major viab: 0; Cl transport mod: 0.055; Diaph act CS: 1.1; Diaphorase inh: -6; ROMK hit retest: 0.079

What do the screens show for `CCOC(=O)Cc1csc(NC(=O)CSc2ncnc3c2cnn3-c2ccccc2Cl)n1`?
WT yeast gro inh: 17; L major viab: 13; Cl transport mod: -2.8; Diaph act CS: 0.6; Diaphorase inh: 36; ROMK hit retest: 0.054*

Results for COCCCn1c(=NC(=O)c2ccncc2)c(C#N)cc2c(=O)n3cccc(C)c3nc21 ?
WT yeast gro inh: 11; L major viab: 20; Cl transport mod: -0.013; Diaph act CS: 0.9; Diaphorase inh: 12; ROMK hit retest: 0.06*

Results for COc1ccc(/C=C/C(=O)Nc2cccc(F)c2)cc1S(=O)(=O)N1CCOCC1 ?
WT yeast gro inh: 2; ROMK mod: -0.86; L major viab: 50*; Cl transport mod: -0.19; Diaph act CS: 0.7; Diaphorase inh: 26; ROMK hit retest: 0.064*

What do the screens show for `Fc1cccc(-c2oncc2-c2nnnn2-c2ccc(Cl)cc2)c1`?
WT yeast gro inh: -1; ROMK mod: -7.4*; L major viab: 0; Cl transport mod: -1.4; Diaph act CS: 1.1; Diaphorase inh: -15; ROMK hit retest: 0.073
